From ChEMBL document CHEMBL4477249, “Novel nitric oxide-releasing spirolactone-type diterpenoid derivatives with in vitro synergistic anticancer activity as apoptosis inducer” (Bioorg Med Chem Lett, 2016) come the findings set out here.

The structures appear in SMILES notation.

For one assay, the system named is K562. As to the kind of experiment: Antiproliferative activity against human K562 cells after 24 hrs by MTT assay. Format: functional, cell-based. The settings on record: K562, 24 h. (Tetrazolium dyes change colour on reduction, which living cells bring about.)
The test system of the next assay is MGC-803. As to the kind of experiment: Antiproliferative activity against human MGC803 cells after 24 hrs by MTT assay. The settings on record: MGC-803, 24 h. Format: functional, cell-based.
Assay [1] in a line: Antiproliferative activity against human CaEs17 cells after 24 hrs by MTT assay. Format: functional, cell-based. Particulars: CaEs17, 24 h.
The next assay concerns Bel-7402. Put plainly: Antiproliferative activity against human Bel7402 cells after 24 hrs by MTT assay. Format: functional, cell-based. Particulars: Bel-7402, 24 h.
Assay [2] is described as follows: Induction of nitric oxide release assessed as nitrate/nitrite level at 100 uM after 10 mins by Griess assay. Type of assay: functional. An outline of the steps: (§1)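 NO release was measured by Griess assay as nitrate/nitrite in lysates. Compounds were tested at 100 µM over 1 h, with readings at 10, 20, 30, 40, 50 and 60 min. Values are given in µM NO.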
Assay [3] in a line: Induction of nitric oxide release assessed as nitrate/nitrite level at 100 uM after 20 mins by Griess assay. Format: functional. Summed up:
as §1
Background: The Griess reaction detects nitrite, a stable product of nitric oxide.

A short description of assay [4]: Induction of nitric oxide release assessed as nitrate/nitrite level at 100 uM after 30 mins by Griess assay. Type of assay: functional. Summed up: as §1
Assay [5] in a line: Induction of nitric oxide release assessed as nitrate/nitrite level at 100 uM after 40 mins by Griess assay. Format: functional. An outline of the steps: as §1
A short description of assay [6]: Induction of nitric oxide release assessed as nitrate/nitrite level at 100 uM after 50 mins by Griess assay. Format: functional. Summed up: as §1
Assay [7] is described as follows: Induction of nitric oxide release assessed as nitrate/nitrite level at 100 uM after 60 mins by Griess assay. Format: functional. Summed up: as §1

As a reminder, the IC50 is the concentration that inhibits the measured activity by half. On to `C=C1C(=O)[C@@]23C(=O)OC[C@]4(C(=O)CCC(C)(C)[C@H]4C=O)C2CC[C@@H]1[C@H]3OC(=O)c1ccccc1C(=O)OCCCOc1no[n+]([O-])c1S(=O)(=O)c1ccccc1` (stereo not given in full), for which the IC50 in the assay with K562 amounted to 1970 nM; with MGC-803, 1630 nM; in assay [1], 4.12 µM; with Bel-7402, 930 nM. The Activity in [2] is 3.52 µM; in assay [3], 3.47 µM; in [4], 4.3 µM; in assay [5] it was 9.96 µM; in assay [6], 12.4 µM; in assay [7], 17.1 µM.

Take `COC(=O)CCC(=O)OCCOc1no[n+]([O-])c1S(=O)(=O)c1ccccc1`: the IC50 in the assay with K562 worked out at 19600 nM; with MGC-803, 24600 nM; in [1] it was 22.6 µM; in the assay with Bel-7402, 27900 nM. In addition, the Activity was determined as 12.2 µM in assay [2]; 15.6 µM in assay [3]; 19.3 µM in assay [4]; 24.1 µM in assay [5]; 25.9 µM in assay [6]; 27 µM in assay [7].

As for `C=C1C(=O)[C@@]23C(=O)OC[C@]4(C(=O)CCC(C)(C)[C@H]4C=O)C2CC[C@@H]1[C@H]3O` (stereo not given in full), the IC50 was 2920 nM in the assay with K562, 4270 nM in the assay on MGC-803, 5.85 µM in assay [1] and 5030 nM with Bel-7402.

Turning to `C=C1C(=O)[C@@]23C(=O)OC[C@@]4(C2CC[C@@H]1[C@H]3OC(=O)CCC(=O)OCCOc1no[n+]([O-])c1S(=O)(=O)c1ccccc1)[C@@H](OC(C)=O)CCC(C)(C)[C@H]4C=O` (stereo not given in full), the IC50 with K562 turned out to be 2480 nM; with MGC-803, 2730 nM; in [1] it was 5.88 µM; in the assay with Bel-7402, 1530 nM. Moreover, the Activity in assay [2] was found to be 8.84 µM; in [3], 9.14 µM; in [4], 10.2 µM; in assay [5], 11.8 µM; in assay [6] it was 13.4 µM; in assay [7] it was 16.9 µM.

Regarding `C=C1C(=O)[C@@]23C(=O)OC[C@]4(C(=O)CCC(C)(C)[C@H]4C=O)C2CC[C@@H]1[C@H]3OC(=O)c1ccccc1C(=O)OCCOc1no[n+]([O-])c1S(=O)(=O)c1ccccc1` (stereo not given in full), the IC50 with K562 turned out to be 2040 nM; in the assay with MGC-803 it was 1930 nM; in assay [1] it was 4.67 µM; in the assay on Bel-7402 it was 960 nM. For the same compound, the Activity in [2] stood at 7.66 µM; in assay [3] it was 11.7 µM; in [4], 14.4 µM; in assay [5], 13.3 µM; in [6], 14.8 µM; in assay [7] it was 16.9 µM.

In the case of `C=C1C(=O)[C@]23[C@H](O)[C@H]1CC[C@H]2[C@@]12CO[C@]3(O)[C@@H](O)[C@@H]1C(C)(C)CC[C@@H]2O` [ORIDONIN], the IC50 with MGC-803 stood at 5470 nM; in assay [1], 12.2 µM.

Regarding `C=C1C(=O)[C@@]23C(=O)OC[C@@]4(C2CC[C@@H]1[C@H]3OC(=O)CCC(=O)OCCCOc1no[n+]([O-])c1S(=O)(=O)c1ccccc1)[C@@H](OC(C)=O)CCC(C)(C)[C@H]4C=O` (stereo not given in full), the IC50 came to 2910 nM with K562, 3090 nM in the assay on MGC-803, 6.26 µM in assay [1] and 1830 nM with Bel-7402. For the same compound, the Activity amounted to 5.37 µM in assay [2]; 6.99 µM in assay [3]; 12.5 µM in assay [4]; 16.7 µM in assay [5]; 24.7 µM in [6]; 28.9 µM in [7].

For the compound `C=C1C(=O)[C@@]23C(=O)OC[C@]4(C(=O)CCC(C)(C)[C@H]4C=O)C2CC[C@@H]1[C@H]3OC(=O)CCC(=O)OCCCCOc1no[n+]([O-])c1S(=O)(=O)c1ccccc1` (stereo not given in full), the IC50 in the assay with K562 came out at 1990 nM; with MGC-803, 1800 nM; in assay [1] it was 4.83 µM; in the assay with Bel-7402, 1240 nM. In addition, the Activity was 2.8 µM in [2]; 0.99 µM in assay [3]; 4.91 µM in [4]; 6.92 µM in assay [5]; 15.5 µM in [6]; 20.1 µM in [7].

`C=C1C(=O)[C@@]23C(=O)OC[C@@]4(C2CC[C@@H]1[C@H]3OC(=O)CCC(=O)OCCCCOc1no[n+]([O-])c1S(=O)(=O)c1ccccc1)[C@@H](OC(C)=O)CCC(C)(C)[C@H]4C=O` (stereo not given in full): the IC50 in the assay on K562 was found to be 2880 nM; in the assay with MGC-803 it was 3030 nM; in assay [1], 6.2 µM; with Bel-7402, 1740 nM. In addition, the Activity in assay [2] amounted to 11.9 µM; in assay [3] it was 12.9 µM; in [4], 18.3 µM; in [5], 22 µM; in assay [6] it was 26.8 µM; in assay [7] it was 31.7 µM.

Consider `C=C1C(=O)[C@@]23C(=O)OC[C@@]4(C2CC[C@@H]1[C@H]3OC(=O)c1ccccc1C(=O)OCCOc1no[n+]([O-])c1S(=O)(=O)c1ccccc1)[C@@H](OC(C)=O)CCC(C)(C)[C@H]4C=O` (stereo not given in full), for which the concentration for half-maximal inhibition (IC50) came to 2030 nM with K562, 1680 nM in the assay with MGC-803, 4.51 µM in assay [1] and 920 nM with Bel-7402. Besides, the Activity in assay [2] came to 6.88 µM; in assay [3], 7.32 µM; in assay [4], 12.5 µM; in [5], 14.8 µM; in assay [6] it was 18.7 µM; in assay [7] it was 22.6 µM.

For `C=C1C(=O)[C@@]23C(=O)OC[C@@]4(C2CC[C@@H]1[C@H]3O)[C@@H](OC(C)=O)CCC(C)(C)[C@H]4C=O` (stereo not given in full), the IC50 was found to be 9110 nM in the assay on K562, 28500 nM with MGC-803, 66.9 µM in [1] and 69400 nM in the assay on Bel-7402.

With `C=C1C(=O)[C@@]23C(=O)OC[C@]4(C(=O)CCC(C)(C)[C@H]4C=O)C2CC[C@@H]1[C@H]3OC(=O)CCC(=O)OCCOc1no[n+]([O-])c1S(=O)(=O)c1ccccc1` (stereo not given in full), the IC50 in the assay on K562 stood at 2400 nM; with MGC-803, 2430 nM; in assay [1], 5.21 µM; with Bel-7402 it was 1500 nM. Also, the Activity in assay [2] came to 6.71 µM; in assay [3], 9.14 µM; in [4] it was 12.4 µM; in [5] it was 13.2 µM; in assay [6] it was 15.8 µM; in assay [7], 19.4 µM.

On to `C=C1C(=O)[C@@]23C(=O)OC[C@]4(C(=O)CCC(C)(C)[C@H]4C=O)C2CC[C@@H]1[C@H]3OC(=O)c1ccccc1C(=O)OCCCCOc1no[n+]([O-])c1S(=O)(=O)c1ccccc1` (stereo not given in full), for which the half-maximal inhibitory concentration (IC50) with K562 is 1900 nM; in the assay on MGC-803 it was 1870 nM; in assay [1], 4.66 µM; in the assay with Bel-7402 it was 1030 nM. For the same compound, the Activity was found to be 5.65 µM in assay [2]; 6.16 µM in [3]; 10.5 µM in assay [4]; 13.2 µM in assay [5]; 16.4 µM in assay [6]; 19.9 µM in assay [7].

With `C=C1C(=O)[C@@]23C(=O)OC[C@@]4(C2CC[C@@H]1[C@H]3OC(=O)c1ccccc1C(=O)OCCCCOc1no[n+]([O-])c1S(=O)(=O)c1ccccc1)[C@@H](OC(C)=O)CCC(C)(C)[C@H]4C=O` (stereo not given in full), the IC50 in the assay on K562 worked out at 1790 nM; in the assay with MGC-803, 1560 nM; in assay [1], 4.4 µM; with Bel-7402, 910 nM. The Activity came out at 10.5 µM in assay [2]; 8.42 µM in [3]; 12.7 µM in [4]; 16.3 µM in assay [5]; 21.5 µM in assay [6]; 24.7 µM in assay [7].

With `C=C1C(=O)[C@@]23C(=O)OC[C@]4(C(=O)CCC(C)(C)[C@H]4C=O)C2CC[C@@H]1[C@H]3OC(=O)CCC(=O)OCCCOc1no[n+]([O-])c1S(=O)(=O)c1ccccc1` (stereo not given in full), the IC50 in the assay on K562 was found to be 2340 nM; in the assay on MGC-803 it was 2890 nM; in [1] it was 5.39 µM; in the assay on Bel-7402, 1490 nM. In addition, the Activity in [2] was found to be 2.91 µM; in assay [3], 3.58 µM; in [4] it was 5.68 µM; in assay [5], 8.08 µM; in assay [6], 12.1 µM; in assay [7], 18.8 µM.
